Assay results published in ChEMBL document CHEMBL3526153, “Metabolism of gambogic acid in rats: a rare intestinal metabolic pathway responsible for its final disposition” (Drug Metab Dispos, 2011).

Legend:
[1] = Drug level in PBS buffer treated with gambogic acid at 50 uM preincubated for 10 mins followed by NADPH addition measured after 2 hrs in presence of GSH and absence of liver microsomes; assay type: physicochemical
Outline: (§1)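 GA 50 μM in 1.0 mL 0.1 M PBS pH 7.4 with GSH 5.0 mM and NADPH 6.0 mM (final). Line 7 uses rat liver microsomes 1.0 mg/mL; line 2 omits microsomes. Preincubated 10 min at 37 °C, started with NADPH, run 2 h at 37 °C, duplicate. Quenched with ice-cold acetonitrile and dried. LC-MS/MS in negative ESI, isocratic 65% acetonitrile / 10 mM ammonium acetate.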

Liver microsome = experiment: Drug level in rat liver microsomes treated with gambogic acid at 50 uM preincubated for 10 mins followed by NADPH addition measured after 2 hrs in presence of GSH; assay type: ADME; outline: as §1
[2] = Retention time of the compound in Sprague-Dawley rat bile treated with gambogic acid at 4 mg/kg, iv measured over 24 hrs by LC-DAD-MS/MS analysis; assay type: ADME, organism-based; set-up: dose 4 mg/kg, route intravenous; details: in vivo
Outline: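 SD rats, n=4, bile-duct cannulated under chloral hydrate and allowed 1 h recovery. GA 4 mg/kg i.v.; bile collected on ice, pooled 0–24 h. C18 LC-DAD-MS/MS at 0.25 mL/min with acetonitrile gradient (38% to 80%) in 10 mM ammonium acetate, 40 °C, negative ESI.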

Drug metabolism [1]: metabolite_detected
Drug metabolism (Liver microsome): metabolite_detected
Retention_time [2]: 5.7 min
SMILES: CC(C)=CCC[C@]1(C)C=Cc2c(O)c3c(c(CC=C(C)C)c2O1)O[C@]12C(C3=O)C(SC[C@H](NC(=O)CC[C@H](N)C(=O)O)C(=O)NCC(=O)O)[C@@H]3C[C@H]1C(C)(C)O[C@@]2(C/C=C(/C)C(=O)O)C3=O (stereo partly drawn)
